Experimental data as given in ChEMBL document CHEMBL1145272, “P2 pyridine N-oxide thrombin inhibitors: a novel peptidomimetic scaffold” (Bioorg Med Chem Lett, 2005).

How the values were obtained:
[1] = biological target: Prothrombin (Homo sapiens, UniProt P00734); experiment: Binding affinity against thrombin in human plasma; format: cell-free
[2] = Half-life in dog plasma; format: ADME, organism-based, Canis lupus familiaris
Outline: (§1)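 Dogs were given the compound orally at 0.65, 0.7 or 0.95 mpk, with the dose differing by compound. Plasma was sampled to obtain the maximum concentration (Cmax, μM) and the plasma half-life (t1/2, h).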

[3] = Maximal plasma concentration in dogs after 0.95 mg/kg oral dose; format: ADME, organism-based, Canis lupus familiaris; parameters: dose 0.95 mg/kg, route oral; details: dog; outline: as §1
[4] = Maximal plasma concentration in dogs after 0.85 mg/kg oral dose; format: ADME, organism-based, Canis lupus familiaris; parameters: dose 0.85 mg/kg, route oral; details: dog
[5] = Maximal plasma concentration in dogs after 0.7 mg/kg oral dose; format: ADME, organism-based, Canis lupus familiaris; parameters: dose 0.7 mg/kg, route oral; details: dog; outline: as §1
[6] = Maximal plasma concentration in dogs after 0.65 mg/kg oral dose; format: ADME, organism-based, Canis lupus familiaris; parameters: dose 0.65 mg/kg, route oral; details: dog; outline: as §1

SMILES: N#Cc1ccc(N)[n+]([O-])c1CC(=O)NCc1cc(Cl)ccc1-n1cnnn1
- Ki [1]: 18 nM

SMILES: O=C(Cc1c(Cl)ccc(NCC(F)(F)c2ccccn2)[n+]1[O-])NCc1ccccc1-n1cncn1
- Ki [1]: 2.6 nM

SMILES: C[C@H](NC(=O)Cc1c(Cl)ccc(NCC(F)(F)c2ccccn2)[n+]1[O-])c1cc(Cl)ccc1CN
- half-life [2]: 4.5 h
- Ki [1]: 3.2 nM
- Cmax [3]: 2600 nM

SMILES: C[C@H](N)c1ccc(Cl)cc1CNC(=O)Cc1c(Cl)ccc(NCC(F)(F)c2ccccn2)[n+]1[O-]
- Ki [1]: 20 nM

SMILES: NCc1ccc(Cl)cc1CNC(=O)Cc1c(Cl)ccc(N)[n+]1[O-]
- Ki [1]: 26 nM

SMILES: N#Cc1ccc(NCC(F)(F)c2ccccn2)[n+]([O-])c1CC(=O)NCc1ncccc1-n1cncn1
- Ki [1]: 0.23 nM

SMILES: NCc1ccc(Cl)cc1C(CO)NC(=O)Cc1c(Cl)ccc(NCC(F)(F)c2ccccn2)[n+]1[O-] (centres undefined)
- half-life [2]: 1.5 h
- Ki [1]: 0.48 nM
- Cmax [4]: 340 nM

SMILES: NCc1ccc(Cl)cc1CNC(=O)Cc1cccc(NCC(F)(F)c2ccccn2)[n+]1[O-]
- Ki [1]: 0.04 nM

SMILES: Nc1ccc(Cl)c(CC(=O)NCc2cc(Cl)ccc2-n2cnnn2)[n+]1[O-]
- Ki [1]: 140 nM

SMILES: [O-][n+]1c(NCC(F)(F)c2ccccn2)ccc(Cl)c1CC(O)NCc1cccc(Cl)c1 (centres undefined)
- Ki [1]: 0.42 nM

SMILES: N#Cc1ccc(NCC(F)(F)c2ccccn2)[n+]([O-])c1CC(O)NCc1cccc(Cl)c1 (centres undefined)
- Ki [1]: 0.08 nM

SMILES: N#Cc1ccc(NCC(F)(F)c2ccccn2)[n+]([O-])c1CC(=O)NCc1cc(Cl)ccc1-n1cnnn1
- Ki [1]: 0.002 nM

SMILES: O=C(Cc1c(Cl)ccc(NCC(F)(F)c2ccccn2)[n+]1[O-])NCc1cc(Cl)ccc1-n1cncn1
- Ki [1]: 0.05 nM

SMILES: N#Cc1ccc(N)[n+]([O-])c1CC(=O)NCc1cc(Cl)ccc1CN
- Ki [1]: 10 nM

SMILES: N#Cc1ccc(NCC(F)(F)c2ccccn2)[n+]([O-])c1CC(=O)NCc1ccccc1
- Ki [1]: 150 nM

SMILES: N#Cc1ccc(NCC(F)(F)c2ccccn2)[n+]([O-])c1CC(O)NCc1ccccc1CN (centres undefined)
- Ki [1]: < 0.01 nM

SMILES: O=C(Cc1cccc(NCC(F)(F)c2ccccn2)[n+]1[O-])NCc1cc(Cl)ccc1-n1cncn1
- Ki [1]: 1.5 nM

SMILES: NCc1ccc(Cl)cc1CNC(=O)Cc1c(Cl)ccc(NCC(F)(F)c2ccccn2)[n+]1[O-]
- Ki [1]: < 0.01 nM

SMILES: C[C@@H](N)c1ccc(Cl)cc1CNC(=O)Cc1c(Cl)ccc(NCC(F)(F)c2ccccn2)[n+]1[O-]
- half-life [2]: 2 h
- Ki [1]: 0.45 nM
- Cmax [5]: 100 nM

SMILES: C[C@@H](NC(=O)Cc1c(Cl)ccc(NCC(F)(F)c2ccccn2)[n+]1[O-])c1cc(Cl)ccc1CN
- Ki [1]: 260 nM

SMILES: O=C(Cc1c(Cl)ccc(NCC(F)(F)c2ccccn2)[n+]1[O-])NCc1ncccc1F
- Ki [1]: 6 nM

SMILES: O=C(Cc1c(Cl)ccc(NCC(F)(F)c2ccccn2)[n+]1[O-])NCc1ncccc1-n1cncn1
- Ki [1]: 2.5 nM

SMILES: N#Cc1ccc(NCC(F)(F)c2ccccn2)[n+]([O-])c1CC(=O)NCc1ncccc1F
- Ki [1]: 1.5 nM

SMILES: O=C(Cc1cccc(NCC(F)(F)c2ccccn2)[n+]1[O-])NCc1cc(Cl)ccc1-n1cnnn1
- Ki [1]: 0.14 nM

SMILES: NCc1ccccc1CNC(=O)Cc1c(Cl)ccc(NCC(F)(F)c2ccccn2)[n+]1[O-]
- half-life [2]: 1.5 h
- Cmax [6]: 820 nM
- Ki [1]: 0.4 nM

SMILES: N#Cc1ccc(NCC(F)(F)c2ccccn2)[n+]([O-])c1CC(=O)NCc1cc(Cl)ccc1CN
- Ki [1]: 0.001 nM
